Results reported in PubChem BioAssay AID1899 (The Scripps Research Institute Molecular Screening Center, 2009).
Hit rate of the full screen: of about 300,000 compounds, about 1,000 (0.33%) were called active.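 Rule for the calls: active = inhibition above the mean of all tested compounds plus 3 SD, set per screening campaign (cut at about 45% in these data); inactive = the rest.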 The entries come from a sample that favours actives as a whole.

What follows are compounds tested on HCV core protein (residues 1-106) dimerization (assay: inhibitors of HCV core protein dimerization, primary screen, biochemical, TR-FRET, high-throughput (AID 1899)). Conditions: TR-FRET GST/Flag-core106 dimerization, 1536-well; at 5 µM; hits give high values.
Procedure, shortened: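 Assay system: GST-tagged and Flag-tagged HCV core protein residues 1-106 / Times: compound-protein-antibody incubation 4 h at 22.5 °C / Signal: time-resolved FRET, ex 340 nm, em 617 and 671 nm / Evaluation: % inhibition based on acceptor/donor emission ratio / Benchmarks: wells lacking GST-core106 and wells with excess unlabelled core106 / Repeats: singlicate, one well per compound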

| Structure (SMILES) | inhibition |
| --- | --- |
| CN1C/C(=C/c2cccs2)C(=O)/C(=C\c2cccs2)C1 | 6.47% (inactive) |
| COc1ccc(N2CCN(C(=O)CSc3nnc4ncccn34)CC2)cc1 | -2.8% (inactive) |
| CCOc1ccc2c(c1)C(c1ccc(C)cc1)=NNC(c1ccc(C)cc1)=N2 | 6.95% (inactive) |
| COC(=O)CCCC1=CC2=CC(=O)C(C)(OC(=O)c3cccs3)C(=O)C2=CN1CC1CC1 (centres undefined) | -6.02% (inactive) |
| CN(CCC(=O)Nc1cc(S(=O)(=O)N(C)C)ccc1Cl)CC(=O)Nc1ccc(F)cc1 | -16.6% (inactive) |
| COc1ccc(/C=C/C(=O)NC(=S)N2CCCC(C(N)=O)C2)cc1 (centres undefined) | -10.7% (inactive) |
| O=C(NCC(c1cccs1)N1CCOCC1)c1cc(-c2ccccn2)nc2ccccc12 (centres undefined) | 0.32% (inactive) |
| CN(C)C=NC(=O)c1cccn1-c1ncc(C(F)(F)F)cc1Cl | -0.36% (inactive) |
| CCn1c(C)c(C)c2cc(C(=O)N3CCN(c4cccc(C)c4C)CC3)ccc21 | 18% (inactive) |
| CCCn1c(O)c(CN2CCCC(C)C2)c(C)c(C#N)c1=O (centres undefined) | -8.8% (inactive) |
| c1ccc(CSc2nnc(-c3ccco3)c(-c3ccco3)n2)cc1 | 63.8% (active) |
| COc1ccccc1N1CCN(CC(=O)NC(=O)NCc2ccco2)CC1 | -7.99% (inactive) |
| Cc1ccc(S(=O)(=O)NCCC(=O)OCC(=O)N(C)c2ccccc2)cc1 | -0.65% (inactive) |
| O=C(N/N=C/C=C/c1ccco1)c1cccs1 | 11.6% (inactive) |
| Cc1nn(-c2ccccc2)c2c1C(c1ccc(F)cc1)C(C#N)=C(N)O2 (centres undefined) | -4.93% (inactive) |
| C=C1CCN([C@@H](Cc2ccccc2)C(=O)N2CCOCC2)S(=O)(=O)c2ccccc21 | 5.65% (inactive) |
| CCOC(=O)N1CCN(Cc2nc3ccc([N+](=O)[O-])cc3c(=O)n2-c2cccc(OC)c2)CC1 | 0.84% (inactive) |
| COc1ccc(S(=O)(=O)N2CCN(c3ncnc4c(-c5ccccc5)nsc34)CC2)cc1 | 5.78% (inactive) |
| Cc1ccc(NC(=O)CN(C)C(=O)COC(=O)C(C)(C)Oc2ccc(Cl)cc2)cc1 | 2.08% (inactive) |
| CCOc1cc(NC(=S)NCCCOC)c(OCC)cc1NC(=O)c1ccco1 | -1.9% (inactive) |
| COc1cc2c(C(=O)O)c(C)n(C)c2c2ccccc12 | -16.5% (inactive) |
| O=[N+]([O-])C(=c1ccc2c(c1)N1C3=C(CCCC3)CC3CCCCC31N=2)[N+](=O)[O-] (centres undefined) | 62.9% (active) |
| Cc1cc(/C=C2\SC(=O)N(C)C2=O)c(C)n1-c1cccc(C(=O)O)c1 | 8.51% (inactive) |
| CCCCC1=CC2=CC(=O)C(C)(OC(=O)CC)C(=O)C2=CN1CCCOC(C)C (centres undefined) | 2.27% (inactive) |
| CCOC(=O)C1CSC(CC(=O)Nc2ccc(OCC)cc2)C(=O)N1 (centres undefined) | -5.22% (inactive) |
| Cc1cccc(C)c1NC(=O)CN1C(=O)C(C)Oc2ccccc21 (centres undefined) | 5.55% (inactive) |
| Cc1ccc(C)c2[nH]c(=O)c(CN(Cc3cccnc3)C(=S)NCc3ccco3)cc12 | 7.88% (inactive) |

| Structure (SMILES) | inhibition |
| --- | --- |
| Fc1ccc(-c2ccc(NCCN3CCOCC3)nn2)cc1 | -9.05% (inactive) |
| Cc1nn2c(c1-c1ccccc1)N=C(c1ccco1)CC2c1ccccc1 (centres undefined) | 54.2% (active) |
| COc1ccc2c(c1)C(c1cccs1)=NNC(c1cccnc1)=N2 | 48.7% (active) |
| CC(=O)c1c(Nc2ccccc2)sc(C(=O)c2ccccc2)c1C | -11.1% (inactive) |
| CC(=O)c1ccc(S(=O)(=O)N2CCC3(CC2)OCCO3)cc1 | -8.35% (inactive) |
| CNC(=O)COC(=O)c1cc(-c2ccc(OC)cc2)nc2ccccc12 | 0.09% (inactive) |
| O=C(Nc1ccccc1C(=O)O)c1ccc(N2C(=O)C3CC=CCC3C2=O)cc1 (centres undefined) | -0.72% (inactive) |
| CN(CC(=O)Nc1cccc2c1CCCC2)S(=O)(=O)c1ccc(Cl)cc1 | 1.71% (inactive) |
| COc1ccc(/C=N/NC(=O)c2cc(-c3cccc(C)c3)nc3ccccc23)cc1O | 4.37% (inactive) |
| Cc1ccccc1NC(=O)CN1C(=O)N/C(=C\c2cccn2-c2cccc(C(=O)O)c2)C1=O | -4.12% (inactive) |
| O=C(Nc1cccc2ncccc12)C(Cl)(Cl)Cl | -1.9% (inactive) |
| CC(C)c1ccccc1OCC(O)CN(CC(O)COc1cccc2ccccc12)C(C)C (centres undefined) | -10.3% (inactive) |
| CCC(c1nnnn1Cc1ccccc1)N(Cc1cc2cc(OC)ccc2[nH]c1=O)CC1CCCO1 (centres undefined) | 9.57% (inactive) |
| Cc1ccc(N=C2NC(=O)/C(=C/C=C/c3ccco3)S2)cc1C | 61.8% (active) |
| O=C(NCCN1CCN(C(=O)c2cccc([N+](=O)[O-])c2)CC1)C(=O)NCc1ccc(Cl)cc1 | -0.22% (inactive) |
| CC1(OC(=O)CCc2ccccc2)C(=O)C=C2C=C(c3ccc(C#N)cc3)N(CCc3ccccn3)C=C2C1=O (centres undefined) | 13.8% (inactive) |
| N#Cc1ccccc1CN1C(=O)S/C(=C/c2cccn2-c2cccc(C(=O)O)c2)C1=O | 74.2% (active) |
| Cn1nnnc1SCC(=O)N1CCN(C(c2ccccc2)c2ccccc2)CC1 | 2.43% (inactive) |
| CC1(c2nnc(-c3ccncc3)o2)CC(c2cccnc2)=NO1 (centres undefined) | 1.13% (inactive) |
| CCc1ccc(NC(=O)CN2C(=O)CSC2=O)cc1 | -2.17% (inactive) |
| Cc1ccc(NC(=O)c2cc(-c3ccc(C)o3)nc3ccccc23)nc1 | 49.3% (active) |
| CCOC(=O)CSC1=C(C#N)C(c2sccc2C)CC(=O)N1 (centres undefined) | 6.38% (inactive) |
| COC(=O)CCCC1=CC2=CC(=O)C(C)(OC(=O)c3cccs3)C(=O)C2=CN1c1cccc(C#N)c1 (centres undefined) | 47.4% (active) |
| COc1ccc2c(CC(=O)OCC(=O)NC(N)=O)coc2c1 | -9.08% (inactive) |
| COc1cc(/C=N/NC(=O)c2cc(C)n(-c3ccc(F)cc3)c2C)cc(OC)c1O | 4.09% (inactive) |
| CSc1ccc(-c2c(C#N)c(N)nc3c2c(C)nn3-c2ccccc2)cc1 | 49.1% (active) |
| COc1cccc(/C=C2\Sc3ccc(C(=O)NCC4CCCO4)cc3N(C)C2=O)c1 (centres undefined) | 4.72% (inactive) |
